According to ChEMBL document CHEMBL1137321, “Identification of small molecule agonists of the orphan nuclear receptors liver receptor homolog-1 and steroidogenic factor-1” (J Med Chem, 2006):
The source made the active and inactive calls. The calls are words filed in the database; no cut-off is given here.

Assays:
[1] = biological target: T1, Nuclear receptor subfamily 5 group A member 2 (Homo sapiens, UniProt O00482); experiment: Binding affinity to human LRH1 relative to 3-(E-Oct-4-en-4-yl)-1-phenylamino-2-phenyl-cis-bicyclo[3.3.0]oct-2-ene by FRET-based peptide recruitment assay
How it was run: (§1)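 The apo-receptor starts with 1 equiv of bound phospholipid. EC50 determined, n = 3. Relative efficacy is normalized to the reference agonist at ±5%.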

[2] = biological target: T2, Steroidogenic factor 1 (Homo sapiens, UniProt Q13285); experiment: Binding affinity to human SF1 by FRET-based peptide recruitment assay
How it was run: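 FRET assay measuring recruitment of a DAX-1 peptide (aa 1-23) to human SF-1. The apo-receptor starts with 1 equiv of bound phospholipid. Relative efficacy is normalized to the reference agonist at ±5%.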

[3] = biological target: T1, Nuclear receptor subfamily 5 group A member 2; experiment: Binding affinity to human LRH1 by FRET-based peptide recruitment assay; how it was run: as §1
[4] = biological target: T2, Steroidogenic factor 1; experiment: Binding affinity to human SF1 relative to 3-Hexyl-1-phenylamino-2-phenyl-cis-bicyclo[3.3.0]oct-2-ene1 by FRET-based peptide recruitment assay
How it was run: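 FRET assay measuring recruitment of a DAX-1 peptide (aa 1-23) to human SF-1. The apo-receptor starts with 1 equiv of bound phospholipid. EC50 determined, n = 3. Relative efficacy is normalized to the reference agonist at ±5%.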

[5] = biological target: T1, Nuclear receptor subfamily 5 group A member 2; experiment: Agonist activity at human LRH1 assessed as induction of SHP mRNA expression in human primary hepatocytes at 10 uM; type: functional, cell-based; details: Hepatocyte
How it was run: (§2)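 Human liver cells (HepG2 cells or primary hepatocytes) treated with 10 µM compound; SHP mRNA expression quantified by quantitative PCR.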

[6] = biological target: T1, Nuclear receptor subfamily 5 group A member 2; experiment: Agonist activity at human LRH1 expressed in CV1 cells assessed as SHP reporter gene transactivation by luciferase assay; type: functional, cell-based, CV-1
[7] = biological target: T1, Nuclear receptor subfamily 5 group A member 2; experiment: Agonist activity at human LRH1 assessed as induction of SHP mRNA expression in HepG2 cells at 10 uM; type: functional, cell-based; how it was run: as §2

T1 sequence (O00482 whole entry): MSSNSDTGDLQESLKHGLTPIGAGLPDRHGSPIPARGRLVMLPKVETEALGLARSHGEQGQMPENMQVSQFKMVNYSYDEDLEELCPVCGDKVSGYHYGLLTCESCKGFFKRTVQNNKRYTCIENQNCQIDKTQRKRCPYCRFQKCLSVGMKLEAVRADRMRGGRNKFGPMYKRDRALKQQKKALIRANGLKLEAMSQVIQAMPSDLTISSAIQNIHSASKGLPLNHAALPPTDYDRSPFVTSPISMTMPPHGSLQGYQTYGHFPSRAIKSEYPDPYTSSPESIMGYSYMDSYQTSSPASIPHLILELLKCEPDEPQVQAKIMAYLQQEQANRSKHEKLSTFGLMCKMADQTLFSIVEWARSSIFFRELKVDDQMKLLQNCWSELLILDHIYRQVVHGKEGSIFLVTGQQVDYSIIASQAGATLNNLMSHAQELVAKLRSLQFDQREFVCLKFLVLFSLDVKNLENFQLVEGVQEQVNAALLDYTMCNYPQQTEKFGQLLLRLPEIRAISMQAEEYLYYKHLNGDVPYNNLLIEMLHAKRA
T2 sequence (Q13285 whole entry, the tested form may be a part): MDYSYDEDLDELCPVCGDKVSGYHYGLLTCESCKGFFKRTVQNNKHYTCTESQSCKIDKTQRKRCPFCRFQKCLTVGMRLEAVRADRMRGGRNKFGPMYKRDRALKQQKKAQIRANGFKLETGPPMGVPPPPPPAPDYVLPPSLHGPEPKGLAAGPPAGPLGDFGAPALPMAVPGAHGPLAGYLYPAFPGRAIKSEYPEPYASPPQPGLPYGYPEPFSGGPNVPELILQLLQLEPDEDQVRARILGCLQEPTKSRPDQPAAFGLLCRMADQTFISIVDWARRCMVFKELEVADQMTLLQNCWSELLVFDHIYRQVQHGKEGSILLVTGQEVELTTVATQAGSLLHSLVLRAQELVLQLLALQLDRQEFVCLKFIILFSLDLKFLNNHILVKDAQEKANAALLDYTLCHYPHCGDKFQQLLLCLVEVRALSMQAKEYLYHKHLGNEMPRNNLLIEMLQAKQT

| Structure (SMILES) | Efficacy [1] [%] | EC50 [2] [µM] | EC50 [3] [µM] | Efficacy [4] [%] | Activity [5] | EC50 [6] [µM] | Activity [7] |
| --- | --- | --- | --- | --- | --- | --- | --- |
| CCC/C=C(\CCC)C1=C(C)[C@]2(Nc3ccccc3)CCC[C@@H]2C1 | 15 | > 10 | 0.09 | – | – | – | – |
| CCCCCCC1=C(c2ccccc2)[C@]2(Nc3ccc(I)cc3)CCC[C@@H]2C1 (relative stereo) | – | > 10 | > 10 | – | – | – | – |
| CCCCC(C)C1=C(c2ccccc2)[C@]2(Nc3ccccc3)CCC[C@@H]2C1 (relative stereo) | 45 | 0.13 | 0.07 | 90 | – | – | – |
| CCCCCCCCC(C)C1=C(c2ccccc2)[C@]2(Nc3ccccc3)CCC[C@@H]2C1 (relative stereo) | 25 | 0.13 | 0.32 | 95 | – | – | – |
| CCCCC/C=C(\CCCCC)C1=C(c2ccccc2)[C@]2(Nc3ccccc3)CCC[C@@H]2C1 (relative stereo) | – | 0.014 | > 10 | 30 | – | – | – |
| CCCCCCCCCCCCC1=C(c2ccccc2)[C@]2(Nc3ccccc3)CCC[C@@H]2C1 (relative stereo) | – | > 10 | > 10 | – | – | – | – |
| CCCCCCC1=C(c2ccccc2)[C@]2(Nc3cccc(C)c3C)CCC[C@@H]2C1 (relative stereo) | 30 | 0.011 | 0.03 | 20 | – | – | – |
| CC/C=C(\CC)C1=C(c2ccccc2)[C@]2(Nc3ccccc3)CCC[C@@H]2C1 (relative stereo) | 50 | 0.8 | 1.4 | 80 | – | – | – |
| CCCCCCC1=C(c2ccccc2)[C@]2(Nc3ccc(C(C)(C)C)cc3)CCC[C@@H]2C1 (relative stereo) | – | > 10 | > 10 | – | – | – | – |
| CCC/C=C(\CCC)C1=C(c2ccc3ccccc3c2)[C@]2(Nc3ccccc3)CCC[C@@H]2C1 (relative stereo) | 55 | 0.13 | 0.06 | 30 | – | – | – |
| CCCCCCC1=C(c2ccccc2)[C@]2(Nc3ccc(OC(F)(F)F)cc3)CCC[C@@H]2C1 (relative stereo) | – | > 10 | > 10 | – | – | – | – |
| c1ccc(N[C@@]23CCC[C@@H]2CC(C2CCCCC2)=C3c2ccccc2)cc1 (relative stereo) | 25 | 0.18 | 0.23 | 65 | – | – | – |
| CCCCCCC1=C(c2ccccc2)[C@]2(Nc3cccc(F)c3)CCC[C@@H]2C1 (relative stereo) | 45 | 0.56 | 0.33 | 70 | – | – | – |
| CC1=C(c2ccccc2)[C@]2(Nc3ccccc3)CCC[C@@H]2C1 (relative stereo) | 20 | > 10 | 2.1 | – | – | – | – |
| CCCCCCC1=C(c2ccccc2)[C@]2(Nc3ccccc3)CCC[C@@H]2C1 (relative stereo) | 45 | – | 0.034 | – | – | – | – |
| CCCCCCC1=C(c2ccccc2)[C@]2(Nc3cccc4ccccc34)CCC[C@@H]2C1 (relative stereo) | 45 | > 10 | 1.2 | – | – | – | – |
| CCC/C=C(\CCC)C1=C(C2CCCCC2)[C@]2(Nc3ccccc3)CCC[C@@H]2C1 (relative stereo) | 50 | 0.01 | 0.012 | 90 | – | – | – |
| CCC/C=C(\CCC)C1=C(c2ccc(Br)cc2)[C@]2(Nc3ccccc3)CCC[C@@H]2C1 (relative stereo) | 70 | 0.17 | 0.16 | 35 | – | – | – |
| CCC/C=C(\CCC)C1=C(c2ccccc2)[C@]2(Nc3ccccc3)CCC[C@@H]2C1 (relative stereo) | – | – | 0.43 | 50 | Active | 1 | Active |
| CCCCCCC1=C(c2ccccc2)[C@]2(Nc3ccc(Cl)cc3)CCC[C@@H]2C1 (relative stereo) | 15 | 0.7 | 1 | 25 | – | – | – |
| c1ccc(N[C@@]23CCC[C@@H]2CC(c2ccccc2)=C3c2ccccc2)cc1 (relative stereo) | 35 | 0.12 | 0.15 | 55 | – | – | – |
| CCC/C=C(\CCC)C1=C(c2cccc(OC)c2)[C@]2(Nc3ccccc3)CCC[C@@H]2C1 (relative stereo) | 115 | 0.14 | 0.1 | 45 | – | – | – |
| CCC/C=C(\CCC)C1=C(CCCC)[C@]2(Nc3ccccc3)CCC[C@@H]2C1 (relative stereo) | 50 | 0.03 | 0.022 | 95 | – | – | – |
